PKD1 kinase inh: blocks activity of human protein kinase D1; Q15139; PKD1 kinase fluorescence polarization assay; inhibition, % (concentration not given with the values); 200,000 compounds, 0.056% hits; AID 797
Target sequence (Q15139 whole entry, looked up): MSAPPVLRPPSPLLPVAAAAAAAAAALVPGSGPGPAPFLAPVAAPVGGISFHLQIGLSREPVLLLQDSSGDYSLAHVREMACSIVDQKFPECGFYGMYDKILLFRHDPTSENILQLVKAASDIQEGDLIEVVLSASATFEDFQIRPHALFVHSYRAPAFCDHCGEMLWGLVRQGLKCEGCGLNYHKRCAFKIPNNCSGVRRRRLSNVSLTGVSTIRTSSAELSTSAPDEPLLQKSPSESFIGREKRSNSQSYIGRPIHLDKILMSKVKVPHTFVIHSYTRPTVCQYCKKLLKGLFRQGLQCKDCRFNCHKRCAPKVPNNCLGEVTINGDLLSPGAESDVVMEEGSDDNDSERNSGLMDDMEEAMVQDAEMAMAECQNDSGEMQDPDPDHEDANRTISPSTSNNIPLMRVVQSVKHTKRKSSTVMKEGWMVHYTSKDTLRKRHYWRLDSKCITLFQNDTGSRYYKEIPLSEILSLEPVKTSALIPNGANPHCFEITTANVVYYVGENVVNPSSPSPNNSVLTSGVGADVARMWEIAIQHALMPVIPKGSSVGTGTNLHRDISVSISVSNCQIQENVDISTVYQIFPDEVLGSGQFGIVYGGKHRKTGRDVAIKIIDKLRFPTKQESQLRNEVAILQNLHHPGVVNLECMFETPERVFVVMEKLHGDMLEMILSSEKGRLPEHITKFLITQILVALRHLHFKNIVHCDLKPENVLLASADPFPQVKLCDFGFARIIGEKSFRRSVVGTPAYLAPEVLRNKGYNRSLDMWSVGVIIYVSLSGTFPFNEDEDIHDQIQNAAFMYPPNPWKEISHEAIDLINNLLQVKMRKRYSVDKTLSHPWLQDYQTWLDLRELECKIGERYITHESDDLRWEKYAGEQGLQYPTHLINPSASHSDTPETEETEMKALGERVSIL
Runt-CBFb FRET: inhibitors of human RUNX1 Runt domain binding to CBFb; Q01196+Q13951; Cerulean-Runt/Venus-CBFb FRET ratio 530/480, 1 h; inhibition, % at 20 µM; 220,000 compounds, 0.46% hits;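 active = inhibition over about 50% at 20 µM in the single-dose screen, limit read from the data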;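 also: 0% = DMSO wells and 100% = excess unlabeled CBFb competitor control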
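Measured by: fluorescence energy transfer, 422 nm excitation, 530/480 nm emission; test system: Cerulean-tagged RUNX1 Runt domain (FRET donor) fusion protein; buffer or medium: Tris pH 7.5 buffer with BSA; compound: one dose, 20 µM compound, 1% DMSO; times: two 1 h room-temperature incubations shielded from light; benchmarks: unlabeled CBFb 5 µM, positive control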
MEX-5 binding: C. elegans MEX-5 TCR-2 RNA binding activity; Q9XUB2; MEX-5/FITC-TCR2 RNA binding, fluorescence polarization; hits give low values; activity score (negative = inhibition of binding), % at 10 µM; 300,000 compounds, 0.38% hits; AID 1832;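 active = inhibition past about -25% in most replicates, and total fluorescence under double the plate's negative control median, limit read from the data; inconclusive = replicates evenly split on the limit, or fluorescence at least double controls; inactive = too little inhibition in most replicates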;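 also: 0% = DMSO and -100% = 5 µM competing unlabeled TCR2 RNA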
Runt-SMMHC FRET: Runt domain-CBFb-SMMHC interaction inhibition. 220,000 compounds, 0.74% hits. inhibition, % at 20 µM. Cerulean-Runt/Venus-CBFb-SMMHC FRET ratio 530/480, 1 h. Q01196+Q13951;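 active = mean inhibition across duplicate retests at 20 µM reaching about 50%, limit read from the data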;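 also: 0% = DMSO wells and 100% = wells with excess untagged CBFb-SMMHC; inhibitors lower the FRET ratio by blocking Runt binding to CBFb-SMMHC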
RanGTP-Impb inh: disruptors of Ran-importin-beta complex formation – biochemical, FRET, CFP-Ran, YFP-importin-beta, homogeneous, primary screen; cell-free CFP-Ran/YFP-importin-beta FRET ratio; inhibition, % (test concentration not listed); 300,000 compounds, 1.1% hits;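 active = more than half of the replicate wells show a fall in the fluorescence ratio signal beyond about 16%, limit read from the data, passing the limit was not always enough; inconclusive = exactly half of the replicate wells pass the set limit; inactive = fewer than half of replicates pass the limit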;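 also: 0% = DMSO wells and 100% = Ran loaded with GDP instead of GTP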
EBV gp42 block: blocks Epstein-Barr virus glycoprotein 42 binding; 220,000 compounds, 0.42% hits; Fluorescence polarization binding assay, mP read-out; inhibition, % (tested at 21.74 µM); Q1HVG2; AID 1085
RUNX1 CBFb TR: Runt-CBFb binding inhibition; shares compounds with Runt-CBFb FRET; TR-FRET RUNX1 Runt domain-CBFb binding; inhibition, % at 20 µM; 480 compounds, 20% hits; AID 1502; in the data active = inhibition above about 40%
* = called active by the depositor; u = inconclusive; x = not tested or not shown. Rows were chosen to be rich in hits. Some 2% of all compounds tested hit in one or more screens of this group. Rule as the data show it, unless noted: active = inhibition above about 50%; inactive = the rest.

SMILES | PKD1 kinase inh | Runt-CBFb FRET | MEX-5 binding | Runt-SMMHC FRET | RanGTP-Impb inh | EBV gp42 block | RUNX1 CBFb TR
COc1cc(/C=N/Nc2snc(SC)c2C#N)cc(OC)c1OC | -3 | 8 | 1 | 3 | 1 | -8 | x
Cc1ccc(N2C(=O)C(Cl)=C(N3CCOCC3)C2=O)cc1Cl | -3 | 65* | 1 | 54* | 0 | -12 | 20
CCCCOC(=O)Nc1ccccc1C(N)=O | -4 | 51* | -3 | 116 | u | -13 | 2
CN1/C(=C\C(=O)c2cccs2)Sc2ccccc21 | -5 | 52* | -11 | 94* | u | 10 | 0
Cc1cc(C)nc(SCNC(=O)c2ccc(F)cc2)n1 | 2 | 53* | 1 | 17 | 1 | -1 | 8
C/C(=C\C=C(C#N)C#N)c1cc(C#N)c(N)o1 | -4 | 5 | u | -60 | -14 | -94 | x
CCOc1cc(N(CC)CC)ccc1/C=C(/C#N)c1nc2ccccc2[nH]1 | -18 | -59 | -1 | -223 | -79 | 42 | x
COC(=O)[C@H](CCSC)NC(=O)Nc1ccc(S(N)(=O)=O)cc1 | x | -1 | 0 | -1 | 0 | -9 | x
Cc1cc2c(c(=O)n1Cc1cccnc1)C(Cc1ccccc1)C(C#N)=C(N)O2 (stereo not drawn) | -4 | 58* | -1 | 86* | 36* | -12 | -21
O=c1[nH]c2ccccc2nc1/C=C/c1ccc(O)cc1 | 10 | -196 | 1 | -16 | u | -51 | x
Cc1cccc(N=C2NC(=O)S/C2=C\c2ccco2)c1 | -6 | -62 | -1 | -202 | -4 | 42 | x
CC(C)C(=O)N(c1ccc2oc(=O)sc2c1)S(=O)(=O)c1cccs1 | 1 | 58* | 2 | 37 | 0 | 8 | 38
CCCCCCn1cc(C(=O)OCC)c(=O)c2cc(F)c(F)cc21 | x | 4 | 1 | 4 | -1 | -13 | x
O=C(CCc1ccc(S(=O)(=O)N2CCOCC2)cc1)Nc1ccc2c(c1)OCCO2 | x | 0 | 0 | -3 | 4 | -2 | x
CCN(CC)c1ccc(/C=N/NC(=O)c2ccco2)cc1 | -7 | 0 | 2 | -8 | 3 | -10 | x
O=C(NCC1CCCO1)c1cccc(Oc2ccc([N+](=O)[O-])cc2)c1 (stereo not drawn) | x | x | -2 | x | 3 | x | x
CC(C)(C)c1ccccc1NC(=O)N1CCNC(=O)C1CC(=O)Nc1ccc(F)cc1 (stereo not drawn) | x | x | -2 | x | 5 | x | x
Cn1c(N)nc2nc(CCc3ccccc3)c(=O)[nH]c2c1=O | x | x | -11 | x | 0 | x | x
CC(=O)N(c1ccc2oc(=O)sc2c1)S(=O)(=O)c1cccs1 | 3 | 72* | 1 | 63* | 7 | -13 | 22
COc1cccc(CN2CC(C(=O)NCCOc3cccnc3)CCC2=O)c1 (stereo not drawn) | x | x | 0 | x | 1 | x | x
N#CC1(C#N)COC23CCCCC2C1(C#N)C(=N)O3 (stereo not drawn) | 7 | 63* | -2 | 80* | 31* | -5 | 38
CC(C)(C)C(=O)CSc1ncccn1 | -1 | 58* | -1 | 42 | 5 | -9 | 70*
N#CC1=C2SCCN2C(=O)C(C#N)C12CCCCC2 (stereo not drawn) | -7 | 56* | -2 | -3 | 4 | 1 | 1
CCc1nc(CNC(=O)C2CCC(=O)N(CCc3cccc(F)c3)C2)no1 (stereo not drawn) | x | x | 1 | x | 6 | x | x
c1ccc(-c2onc3cc4c(cc23)OCCO4)cc1 | 6 | 77* | -1 | 104* | 6 | -9 | 11
SMILES | PKD1 kinase inh | Runt-CBFb FRET | MEX-5 binding | Runt-SMMHC FRET | RanGTP-Impb inh | EBV gp42 block | RUNX1 CBFb TR
CCOC(=O)c1c(NC(=S)Nc2ccc(OCC)cc2)sc2c1CCN(C)C2 | x | 82* | x | 52* | 19* | -11 | 13
O=C(Nc1ccccc1)C1=C(c2ccccc2)S(=O)(=O)CCS1(=O)=O | 2 | 52* | -2 | 44 | -1 | -16 | 23
O=C(Nc1ccccc1)OCCCCCOC(=O)Nc1ccccc1 | x | x | 0 | x | -2 | x | x
CN1C2C(Br)CCCCN2c2ccc(F)cc2S1(=O)=O (stereo not drawn) | x | x | -2 | x | 7 | x | x
Cc1ccc(-c2nn(-c3ccc(F)cc3)cc2C(=O)NCC2CCCO2)cc1 (stereo not drawn) | x | x | 3 | x | 1 | x | x
CCOc1cc(C2C3=C(CCCC3=O)N(CC(=O)O)C3=C2C(=O)CCC3)ccc1OC | x | x | 0 | x | -1 | x | x
COc1ccccc1N1CCN(/N=C/c2cccc(O)c2)CC1 | -6 | x | -1 | x | 2 | -3 | x
CN(C)c1nc(-c2cccs2)cc(C(F)(F)F)c1C#N | x | 53* | -1 | 92* | 73* | -9 | 24
CCc1nc2sc3c(O)cc(=O)[nH]c3c2cc1C | 6 | 52* | -1 | 56 | -1 | 6 | 54*
CN(C(=O)c1ccccn1)c1nnc(-c2cccnc2)s1 | 9 | 82* | x | -2 | x | -21 | -6
CC1(C)C(N(O)C(=O)Nc2ccccc2)N(c2cccc(Cl)c2)C(=O)N1O (stereo not drawn) | 2 | 53* | -3 | -4 | 1 | -4 | -14
COc1ccccc1N1CCN(/N=C/c2cc(OC)c(O)c(OC)c2)CC1 | -15 | 59* | 1 | 47 | 4 | -5 | 35
Cc1cc2c(c(=O)n1CCc1ccccc1)C(c1ccco1)C(C#N)=C(N)O2 (stereo not drawn) | 0 | 62* | -3 | x | 11 | -2 | 34
O=C(O)c1ccccc1C(=O)Nc1n[nH]c(=S)s1 | 2 | 54* | 3 | 43 | -1 | -29 | 20
COc1ccc(NC(=O)c2ccc(NC(=O)COC(=O)c3cnc(C)cn3)cc2)cc1 | x | x | -1 | x | 8 | x | x
Cc1cc(O)c(-c2cc(O)c(C)cc2O)cc1O | x | 58* | -80* | 80* | 4 | -20 | 43*
COC(=O)Cn1c(=NC(=O)c2ccc(OC)c(OC)c2)sc2cc(OC)ccc21 | -4 | 1 | -2 | -3 | 3 | -18 | x
Cc1cccc(NC(=S)N2CCCCC2c2cccnc2)c1C (stereo not drawn) | x | 1 | 1 | -1 | 3 | -1 | x
Nc1nc(NCCO)nc(N2CCCCCC2)c1[N+](=O)[O-] | x | x | 3 | x | 3 | x | x
O=C(Nc1ccsc1C(=O)O)c1ccccc1Cl | x | x | 0 | x | -1 | x | x
CCCCc1c(C)c(C#N)c2nc3ccccc3n2c1Nc1c(C)n(C)n(-c2ccccc2)c1=O | -6 | 53* | -5 | 65* | 21* | 3 | -4
c1ccc2c(c1)oc1c(NCCCn3ccnc3)ncnc12 | 6 | -2 | 3 | -1 | 2 | -7 | x

Source: PubChem
